Converted amounts (≈) assume the structure as drawn. The source made the active and inactive calls. No cut-off for these calls is given here.
Columns and labels:
Aeromonas salmonicida = assay: Antimicrobial activity against Aeromonas salmonicida subsp. salmonicida CIP 103209T after 24 hrs by broth micro dilution assay; assay type: functional
Method in brief: (§1)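 Compounds were in DMSO (at most 5% of total volume) and were incubated with the strain in PB medium in 96-well plates at 37 °C for 24 h with stirring. Growth was read as optical density at 630 nm. Runs were in triplicate and averaged. Wells without growth were plated on rich solid medium to tell bacteriostatic from bactericidal action.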

Vibrio anguillarum = assay: Antimicrobial activity against Vibrio anguillarum CIP 63.36T after 24 hrs by broth micro dilution assay; assay type: functional; method in brief: as §1
Shewanella baltica = assay: Antimicrobial activity against Shewanella baltica CIP 105850T after 24 hrs by broth micro dilution assay; assay type: functional; method in brief: as §1
Escherichia coli = assay: Antimicrobial activity against Escherichia coli CIP 54.8 after 24 hrs by broth micro dilution assay; assay type: functional; settings: CIP 54.8, 24 h; method in brief: as §1
Micrococcus luteus = assay: Antimicrobial activity against Micrococcus luteus CIP A270 after 24 hrs by broth micro dilution assay; assay type: functional; settings: CIP A270, 24 h; method in brief: as §1
Paracentrotus lividus [1] = assay: Antiproliferative activity against Paracentrotus lividus eggs assessed as inhibition of first cell division measured 75 mins post fertilization by inverted microscopy; settings: 1.25 h
Paracentrotus lividus [2] = assay: Antiproliferative activity against Paracentrotus lividus eggs assessed as inhibition of first cell division at 2 uM measured 75 mins post fertilization by inverted microscopy relative to control; assay type: functional; settings: 1.25 h
Method in brief: (§2)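 Paracentrotus lividus gametes were collected after acetylcholine injection into the coelomic cavity. Fertilized eggs were incubated with compound at 0–30 μM in 96-well microplates. Dividing eggs were scored under an inverted microscope at 75 min post-fertilization, when control eggs had completed first cleavage. The percentage of dividing eggs was recorded.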

Paracentrotus lividus [3] = assay: Antiproliferative activity against Paracentrotus lividus eggs assessed as inhibition of first cell division at 4 uM measured 75 mins post fertilization by inverted microscopy relative to control; assay type: functional; settings: 1.25 h; method in brief: as §2
Paracentrotus lividus [4] = assay: Antiproliferative activity against Paracentrotus lividus eggs assessed as cells divided with formation of extracellular cytoplasmic granules at 5 uM measured 80 mins post fertilization by reversed optical microscopy; assay type: functional
Method in brief: (§3)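 P. lividus fertilized eggs were kept with 5 μM compound, with controls in seawater containing 1% MeOH. Morphology was scored under a reversed optical microscope (20×) at 80 min, 120 min and 18 h post-fertilization. The percentage of each typical phenotype was recorded.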

Paracentrotus lividus [5] = assay: Antiproliferative activity against Paracentrotus lividus eggs assessed as inhibition of cell division at 5 uM measured 80 mins post fertilization by reversed optical microscopy; assay type: functional, organism-based; method in brief: as §3
Paracentrotus lividus [6] = assay: Induction of morphological changes in Paracentrotus lividus eggs assessed as granulations of plasmic membrane at 5 uM measured 80 to 120 mins post fertilization by reversed optical microscopy; assay type: functional, organism-based; method in brief: as §3
Paracentrotus lividus [7] = assay: Inhibition of cell division in Paracentrotus lividus eggs assessed as reduction in reaching mesenchymal blastula stage at 5 uM measured 18 hrs post fertilization by reversed optical microscopy; assay type: functional, organism-based; method in brief: as §3
Paracentrotus lividus [8] = assay: Induction of morphological changes in Paracentrotus lividus eggs assessed as membrane blebbing at 5 uM measured 80 to 120 mins post fertilization by reversed optical microscopy; assay type: functional, organism-based; method in brief: as §3
Paracentrotus lividus [9] = assay: Induction of DNA fragmentation in Paracentrotus lividus eggs at 5 uM measured 60 mins post fertilization by TUNEL based fluorescence assay; assay type: functional, organism-based
Method in brief: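 P. lividus eggs were treated with 5 μM compound. Before first division (60 min post-fertilization), fluorescent TUNEL labelling of 3′-OH DNA ends was done. DNase-treated eggs served as positive control and untreated eggs as negative control.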

Paracentrotus lividus [10] = assay: Cell cycle arrest in Paracentrotus lividus eggs assessed as dispersion of condensed DNA in nucleus at 5 uM measured 60 mins post fertilization by DAPI staining staining based assay; assay type: functional, organism-based
Method in brief: (§4)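 Fertilized P. lividus eggs were treated with 5 μM compound and stained with DAPI to show nuclear DNA at 30 and 60 min post-fertilization. Chromatin state was compared with untreated control eggs.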

Paracentrotus lividus [11] = assay: Induction of apoptosis in Paracentrotus lividus eggs assessed as DNA condensation at 5 uM measured 30 mins post fertilization by DAPI staining staining based assay; assay type: functional, organism-based; method in brief: as §4
Paracentrotus lividus [12] = assay: Induction of apoptosis in Paracentrotus lividus eggs assessed as DNA localization at nuclear periphery at 5 uM measured 30 mins post fertilization by DAPI staining staining based assay; assay type: functional, organism-based; method in brief: as §4
SH-SY5Y [13] = assay: Cytotoxicity against human SH-SY5Y cells assessed as decrease in cell viability after 24 hrs by MTT assay; assay type: functional, cell-based
Method in brief: (§5)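 SH-SY5Y cells were grown in DMEM/F-12 with 10% FBS at 37 °C in 5% CO2. Cells were seeded at 5 × 10^4 per well one day ahead, then treated at 0.001–100 μM for 24 h. MTT at 500 μg/mL was added for 1 h at 37 °C, cells were lysed with 5% SDS, and absorbance was read at 595 nm. The saponin death control was subtracted, and IC50 came from a log(inhibitor)–response fit.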

SH-SY5Y [14] = assay: Induction of apoptosis in human SH-SY5Y cells at 1 uM after 6 hrs by Annexin V-FITC/PI staining based flow cytometry; assay type: functional, cell-based
Method in brief: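 SH-SY5Y cells in DMEM/F-12 with 10% FBS at 37 °C, 5% CO2, seeded at 1 × 10^6 cells per well and exposed 6 h. They were then washed in PBS, stained 15 min with annexin V–FITC plus propidium iodide in binding buffer, and 10 000 events were read by imaging flow cytometry. Cells were classed as viable, apoptotic, late apoptotic or necrotic. Three independent experiments; mean ± SEM; Student's t test vs untreated cells.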

SH-SY5Y [15] = assay: Cytotoxicity against human SH-SY5Y cells assessed as decrease in cell viability at 0.001 to 100 uM after 24 hrs by MTT assay; assay type: functional, cell-based; method in brief: as §5
SH-SY5Y [16] = assay: Induction of cell death in human SH-SY5Y cells at 15 uM pretreated with caspase inhibitor ZVAD-FMK for 24 hrs followed by compound addition measured after 6 hrs by MTT assay; assay type: functional, cell-based
Method in brief: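 SH-SY5Y cells were seeded as for MTT and preincubated with 40 μM Z-VAD-FMK for 24 h. Compound was then added (5, 10, 15 μM) for 6 h, and viability was read by MTT as % of untreated cells. Staurosporine (0.5 μM) was the apoptosis control. Data are mean ± SEM of three independent experiments in triplicate, with Student's t test.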

SH-SY5Y [17] = assay: Induction of apoptosis in human SH-SY5Y cells at 6 uM after 6 hrs by Annexin V-FITC/PI staining based flow cytometry; assay type: functional
Method in brief: (§6)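 SH-SY5Y cells were seeded at 1 × 10^6 per well and treated 6 h at 6 μM. Cells were washed in PBS and stained with annexin V–FITC and propidium iodide for 15 min. 10 000 events were analysed by imaging flow cytometry and classed as viable, apoptotic, late apoptotic or necrotic. Staurosporine (1 μM) was the death control. Data are mean ± SEM of three experiments, with Student's t test.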

SH-SY5Y [18] = assay: Induction of apoptosis in human SH-SY5Y cells assessed as necrotic cells at 6 uM after 6 hrs by Annexin V-FITC/PI staining based flow cytometry; assay type: functional; method in brief: as §6

Structure (SMILES)	MIC (Aeromonas salmonicida) [µM]	MIC (Vibrio anguillarum) [µM]	MIC (Shewanella baltica) [µM]	MIC (Escherichia coli) [µM]	MIC (Micrococcus luteus) [µM]	IC50 (Paracentrotus lividus [1]) [µM]	IC50 (SH-SY5Y [13]) [µM]	other results
C=CCCC[C@H]1OC(=O)[C@H]([C@@H](C)CC)N(C)C(=O)[C@@H]2CCCN2C(=O)[C@H](Cc2ccccc2)OC(=O)[C@H](C(C)C)N(C)C(=O)[C@H](C(C)C)NC(=O)[C@H]1C	9.4 (≈ 6.95 µg/mL)	8.5 (≈ 6.28 µg/mL)	22 (≈ 16.3 µg/mL)	12 (≈ 8.87 µg/mL)	29 (≈ 21.4 µg/mL)	3.9	14	inhibition at 2 µM (Paracentrotus lividus [2]): 10%; inhibition at 4 µM (Paracentrotus lividus [3]): 60%; Activity (Paracentrotus lividus [4]): 8%; inhibition (Paracentrotus lividus [5]): Active; Activity (Paracentrotus lividus [6]): Active; inhibition (Paracentrotus lividus [7]): Active; Activity (Paracentrotus lividus [8]): Active; Activity (Paracentrotus lividus [9]): Active; Activity (Paracentrotus lividus [10]): Active; Activity (Paracentrotus lividus [11]): Active; Activity (Paracentrotus lividus [12]): Active
CN[C@@H]1C[C@H]2O[C@@](C)([C@@H]1OC)n1c3ccccc3c3c4c(c5c6ccccc6n2c5c31)C(=O)NC4	–	–	–	–	–	–	–	Activity (SH-SY5Y [14]): Active
C#CCCC[C@H]1OC(=O)[C@H]([C@@H](C)CC)N(C)C(=O)[C@@H]2CCCN2C(=O)[C@H](Cc2ccccc2)OC(=O)[C@H](C(C)C)N(C)C(=O)[C@H](C(C)C)NC(=O)[C@H]1C	27 (≈ 19.9 µg/mL)	33 (≈ 24.3 µg/mL)	> 50	35 (≈ 25.8 µg/mL)	47 (≈ 34.6 µg/mL)	11	–	Activity (SH-SY5Y [15]): inactive
CCCCC[C@H]1OC(=O)[C@H]([C@@H](C)CC)N(C)C(=O)[C@@H]2CCCN2C(=O)[C@H](Cc2ccccc2)OC(=O)[C@H](C(C)C)N(C)C(=O)[C@H](C(C)C)NC(=O)[C@H]1C	6.7 to 7 (≈ 4.96 to 5.19 µg/mL)	7 to 7.4 (≈ 5.19 to 5.48 µg/mL)	16 (≈ 11.9 µg/mL)	14 (≈ 10.4 µg/mL)	17 (≈ 12.6 µg/mL)	7	6	Activity (SH-SY5Y [16]): Active; Activity (SH-SY5Y [17]): 7.9%; Activity (SH-SY5Y [18]): 36%
